# Source: PubChem BioAssay
# The other results are listed elsewhere or left out. Calls of active or inactive are those of the source. Rule as the data show it, unless noted: active = inhibition above about 40%; inactive = the rest.
# Tests used:
# [1] = inhibitors of PAF-induced NF-kB signaling, retest, confirmation, cell-based, GFP fluorescence, single concentration (AID 602472); conditions: KKLEB CF airway cells, overnight, at 5 µM, stronger effect = higher value;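 also: stimulus PAF is a Pseudomonas aeruginosa filtrate and not platelet activating factor; plate controls were DMSO wells with stimulus for no effect and unstimulated DMSO wells for full effect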
# How it was run: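 Material: KKLEB immortalized cystic fibrosis airway epithelial cells with NFkB-GFP reporter; buffer or medium: 2% FBS cell medium, serum-free stimulus medium; also added: PAF stimulation; dosing: 5 µM single dose; times: 2 h compound pretreatment at 37 °C, overnight PAF exposure; detection: GFP fluorescence of NFkB reporter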
# [2] = inhibitors of PAF-induced NFkB signaling in CF airway cells, dose response, cell-based, uHTS hits, panel, cytotoxicity readout (AID 624344); conditions: CF bronchial epithelial cells, PAF-induced NFkB reporter inhibition, with PAF, run 1; at 79 µM (top of the series) unless noted
# [3] = as above; conditions: CF bronchial epithelial cells, PAF-induced NFkB reporter inhibition, with PAF, run 2; at 79 µM (top of the series) unless noted
# PEG-3 [4] = molecular target: PEG-3 (UniProt Q6IN02); test: Peg3 promoter luciferase inhibitors, potency, dose response, cell-based, HeLa, CREF/GAPDH counter-screen panel (AID 624167); conditions: CREF/GAPDH counter-screens; HeLa PEG-Prom luciferase reporter, overnight, run 1, dose range 1, at 100 µM (top of the series) unless noted
# PEG-3, sequence (Q6IN02 whole entry, looked up): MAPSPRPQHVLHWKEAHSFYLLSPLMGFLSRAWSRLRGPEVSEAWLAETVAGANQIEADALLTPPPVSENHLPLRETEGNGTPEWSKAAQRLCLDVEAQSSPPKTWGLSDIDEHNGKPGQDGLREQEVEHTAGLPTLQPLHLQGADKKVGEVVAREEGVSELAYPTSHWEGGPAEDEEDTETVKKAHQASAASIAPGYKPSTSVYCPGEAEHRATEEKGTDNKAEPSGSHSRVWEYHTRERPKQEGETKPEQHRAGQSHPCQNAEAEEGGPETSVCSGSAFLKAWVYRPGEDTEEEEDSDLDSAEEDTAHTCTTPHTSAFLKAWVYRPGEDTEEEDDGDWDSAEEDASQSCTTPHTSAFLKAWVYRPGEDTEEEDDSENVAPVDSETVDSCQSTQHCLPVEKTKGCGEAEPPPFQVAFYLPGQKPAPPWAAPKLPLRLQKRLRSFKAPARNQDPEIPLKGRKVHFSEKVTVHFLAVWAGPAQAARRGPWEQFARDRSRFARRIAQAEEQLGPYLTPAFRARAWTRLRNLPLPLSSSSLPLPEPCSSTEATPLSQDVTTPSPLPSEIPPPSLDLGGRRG
# PEG-3 [5] = molecular target: PEG-3 (UniProt Q6IN02); test: as above; conditions: CREF/GAPDH counter-screens; HeLa PEG-Prom luciferase reporter, overnight, run 2, dose range 1, at 100 µM (top of the series) unless noted
# [6] = HIF-2a reporter inhibitor retest, confirmation, luminescence, 786-0 RCC cells (AID 651580;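 active = mean inhibition across four replicates of at least 40 percent at the single tested concentration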); conditions: HIF-2a luciferase reporter luminescence, overnight, at 18.8 µM, stronger effect = higher value
# [7] = HIF-1a luciferase reporter signal reduction – MiaPaCa-2 cells, single concentration, counter-screen for HIF-2a inhibitor project, confirmation (AID 651589;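 active = mean inhibition of the reporter signal across four replicates at the single tested dose of 50% or more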); conditions: MiaPaCa-2 HIF-1a luciferase reporter, desferoxamine, overnight; at 18.8 µM; stronger effect = higher value
# [8] = molecular target: Tumor necrosis factor receptor superfamily member 10B (Homo sapiens) (UniProt O14763); test: caspase-8 TRAIL sensitization, hit retest, confirmation, cell-based, NB7+caspase-8, with/without TRAIL, luminescence panel (AID 651596; in the data active = activity above about 50%); conditions: NB7 neuroblastoma + caspase-8, TRAIL sensitization, luminescence viability, with TRAIL, mean of runs, at 10 µM, stronger effect = higher value
# Tumor necrosis factor receptor superfamily member 10B (Homo sapiens), sequence (O14763 whole entry, looked up): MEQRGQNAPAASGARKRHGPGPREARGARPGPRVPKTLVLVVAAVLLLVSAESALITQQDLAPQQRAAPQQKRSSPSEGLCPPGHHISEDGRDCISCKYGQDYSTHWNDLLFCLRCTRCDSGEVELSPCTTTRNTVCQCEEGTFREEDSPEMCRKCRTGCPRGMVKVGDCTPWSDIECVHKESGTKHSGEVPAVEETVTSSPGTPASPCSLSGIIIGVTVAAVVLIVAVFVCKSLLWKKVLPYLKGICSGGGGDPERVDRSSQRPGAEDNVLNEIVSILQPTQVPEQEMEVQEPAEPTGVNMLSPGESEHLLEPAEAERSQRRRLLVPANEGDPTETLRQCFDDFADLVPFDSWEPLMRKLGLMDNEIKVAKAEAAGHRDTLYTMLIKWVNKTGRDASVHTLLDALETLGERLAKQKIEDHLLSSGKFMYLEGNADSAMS
# [9] = as above; conditions: NB7 neuroblastoma + caspase-8, without TRAIL, luminescence viability, without TRAIL, mean of runs, at 10 µM
smiles,measurement,setting,value
C=C1C(=O)[C@]23C[C@H]1CCC2[C@@]1(C)C(C[C@@H]3O)[C@](C)(C(=O)O)CC[C@@H]1O (stereo not given in full),inhibition,[1],83% (active)
same,inhibition,[2],97.1%
same,inhibition,[3],104%
Cn1cc(CN2CCCC(C(=O)Nc3ccc(-c4cccc(F)c4)cc3)C2)cn1 (stereo not given),inhibition,PEG-3 [4],101%
same,inhibition,PEG-3 [5],102%
CCN(CC)CCCCNc1ncc2cc(-c3cc(OC)cc(OC)c3)c(NC(=O)NC(C)(C)C)nc2n1,inhibition,PEG-3 [4],97.1%
same,inhibition,PEG-3 [5],101%
O=C(c1ccco1)N1CCN(c2ncnc3c2[nH]c2ccc(Br)cc23)CC1,inhibition,PEG-3 [4],99.5%
same,inhibition,PEG-3 [5],98.2%
CCOC(=O)C(=Cc1ccccc1)C(=O)c1ccccc1,inhibition,[1],-122% (inactive)
same,inhibition,[6],97.2% (active)
same,inhibition,[7],108% (active)
O=C(c1cc(-c2cccs2)nn1-c1ccccc1)N1CCN(S(=O)(=O)c2ccccc2)CC1,inhibition,PEG-3 [4],-25.3%
same,inhibition,PEG-3 [5],27.8%
COc1ccccc1CCNC(=O)C1CCN(c2nnc(C)c3c(C)n(-c4ccc(C)cc4)nc23)CC1,inhibition,PEG-3 [4],99%
same,inhibition,PEG-3 [5],97.3%
CN(C)CCNC(=O)/C(=C/c1ccc(-c2ccc(Cl)cc2)o1)NC(=O)c1ccccc1,inhibition,PEG-3 [4],102%
same,inhibition,PEG-3 [5],98.6%
COc1ccc2nc3n(c(=O)c2c1)-c1cc2ccccc2cc1C(=O)NC3Cc1ccc(O)cc1 (stereo not given),inhibition,PEG-3 [4],86.9%
same,inhibition,PEG-3 [5],98.8%
CC1=C(CC[C@@H](C)CO)OC2CC3C4CCC5CC(O)CCC5(C)C4CC(=O)C3(C)C12 (stereo not given in full),inhibition,PEG-3 [4],88.8%
same,inhibition,PEG-3 [5],83.2%
O=c1[nH]c(=O)n(C2OC(CO)C(O)C2O)cc1F (stereo not given),inhibition,PEG-3 [4],68.7%
same,inhibition,PEG-3 [5],76.9%
O=C1c2ccccc2C(=O)C12OC2c1ccc(Cl)cc1Cl (stereo not given),inhibition,PEG-3 [4],99%
same,inhibition,PEG-3 [5],102%
COc1cccc(NC(=O)CN(C)C(=O)c2cc(-c3ccc(F)cc3)nc3ccccc23)c1,inhibition,PEG-3 [4],102%
same,inhibition,PEG-3 [5],99.1%
COc1cc2c(cc1OC)CN(c1nc(-c3cccnc3)nc3ccccc13)CC2,inhibition,PEG-3 [4],95.5%
same,inhibition,PEG-3 [5],99.1%
Cc1cc(C)c2ccc(N)nc2c1O,inhibition,PEG-3 [4],"70.1% [run 1, dose range 1, at 50 µM]"
same,inhibition,PEG-3 [5],"67.1% [run 2, dose range 1, at 50 µM]"
CCCN1CCc2c(sc(NC(=O)c3ccc(S(=O)(=O)N4CCN(C(=O)OCC)CC4)cc3)c2C(N)=O)C1,inhibition,PEG-3 [4],78.5%
same,inhibition,PEG-3 [5],85.4%
CCCCCCC=C1CCC(CN2CCCC2)C1=O (stereo not given),inhibition,PEG-3 [4],98.4%
same,inhibition,PEG-3 [5],101%
Cc1nn(-c2ccccc2)c(Cl)c1/C=N/NC(=O)c1nn(C)cc1[N+](=O)[O-],inhibition,[1],14.2% (inactive)
same,activity,[8],40.9%
same,activity,[9],46.5%
CC(C(=O)NC1CCCC1)N(C(=O)Cn1nnc(-c2ccc(F)cc2)n1)c1ccccc1F (stereo not given),inhibition,PEG-3 [4],99.3%
same,inhibition,PEG-3 [5],102%
CCCCCc1ccc(OCCCC[n+]2cccc(C)c2)c(CCCCC)c1,inhibition,PEG-3 [4],98.6%
same,inhibition,PEG-3 [5],101%
CCCCN(C)CCNC(=O)c1cc(-c2cccnc2)nc2ccc(S(=O)(=O)N3CCC(C)CC3)cc12,inhibition,PEG-3 [4],100%
same,inhibition,PEG-3 [5],96.1%
O=C(CCCN1C(=O)/C(=C/c2cccc(Br)c2)SC1=S)Nc1cccnc1,inhibition,PEG-3 [4],101%
same,inhibition,PEG-3 [5],96.5%
CCN1C/C(=C/c2ccc(N3CCOCC3)cc2)C(=O)/C(=C/c2ccc(N3CCOCC3)cc2)C1,inhibition,PEG-3 [4],94.6%
same,inhibition,PEG-3 [5],96.4%
CN1CCC(N(C)S(=O)(=O)c2ccc(NC(=O)COc3ccc(Br)cc3Cl)cc2)CC1,inhibition,PEG-3 [4],99.8%
same,inhibition,PEG-3 [5],101%
C[C@@]12C(=O)Nc3cc(Cl)ccc3C(=O)N1[C@H]1c3cc(Cl)ccc3OC[C@@H]1[C@@H]2c1ccccc1,inhibition,PEG-3 [4],32.1%
same,inhibition,PEG-3 [5],36.4%
O=C(Sc1cccc2cccnc12)c1ccccc1Br,inhibition,PEG-3 [4],99.3%
same,inhibition,PEG-3 [5],93.8%
CCN1CCN(Cc2ccc(NC(=O)c3cc(NC(=O)c4ccno4)cc(OC)c3)cc2C(F)(F)F)CC1,inhibition,PEG-3 [4],95.5%
same,inhibition,PEG-3 [5],102%
CC(C)(C)c1ccc(/C=N/Nc2ccc(C(=O)O)cc2)cc1,inhibition,PEG-3 [4],89%
same,inhibition,PEG-3 [5],98.5%
COc1ccc(C[C@H]2CN3C(=NC[C@@H]3Cc3ccc(O)cc3)N2C[C@H](C)NC(=O)c2ccc(C)c(Br)c2)cc1,inhibition,PEG-3 [4],102%
same,inhibition,PEG-3 [5],102%
COc1ccc(N(Cc2cc3cc(OC)ccc3[nH]c2=O)S(=O)(=O)c2ccc(NC(C)=O)cc2)cc1,inhibition,PEG-3 [4],89.7%
same,inhibition,PEG-3 [5],89.7%
O=[N+]([O-])c1ccc(-c2nc(Nc3cccc(O)c3)c3ccccc3n2)cc1,inhibition,PEG-3 [4],99.4%
same,inhibition,PEG-3 [5],101%
CNCC[C@H](Oc1cccc2ccccc12)c1cccs1,inhibition,PEG-3 [4],102%
same,inhibition,PEG-3 [5],98.8%
N#Cc1cc2c(nc1SC1CC(=O)N(c3ccccc3)C1=O)CCC2 (stereo not given),inhibition,PEG-3 [4],33.5%
same,inhibition,PEG-3 [5],25.6%
C/C(=N\N=C(N)N)c1ccc(Cl)cc1Cl,inhibition,PEG-3 [4],99.4%
same,inhibition,PEG-3 [5],101%
Cc1ccc2cccc(OCC(=O)Nc3cccc(S(=O)(=O)N4CCCC4)c3)c2n1,inhibition,PEG-3 [4],94.5%
same,inhibition,PEG-3 [5],97.2%
COc1cc(CNCCN2CCOCC2)ccc1OCc1ccc(Cl)cc1Cl,inhibition,PEG-3 [4],102%
same,inhibition,PEG-3 [5],101%
CN(C)CCCNc1ncnc2oc(-c3ccccc3)c(-c3ccccc3)c12,inhibition,PEG-3 [4],102%
same,inhibition,PEG-3 [5],101%
CCOC(=O)c1c(NC(=O)COc2ccccc2F)sc2c1CC(C)(C)NC2(C)C,inhibition,PEG-3 [4],89.1%
same,inhibition,PEG-3 [5],102%
Cc1cccc(NC(=O)CSc2nc3ccccc3c3nc(CCc4c(C)n[nH]c4C)nn23)c1,inhibition,PEG-3 [4],97.9%
same,inhibition,PEG-3 [5],95.8%
c1cc2c3c(cccc3c1)NC1(CCC3(CC1)Nc1cccc4cccc(c14)N3)N2,inhibition,PEG-3 [4],97.7%
same,inhibition,PEG-3 [5],102%
Cc1c(C(=O)Nc2ccc(S(=O)(=O)N(C)C3CCN(C)CC3)cc2)oc2c(Cl)cccc12,inhibition,PEG-3 [4],102%
same,inhibition,PEG-3 [5],99.1%
